These results are taken from ChEMBL document CHEMBL1138799, “4-benzyl- and 4-benzoyl-3-dimethylaminopyridin-2(1H)-ones, a new family of potent anti-HIV agents: optimization and in vitro evaluation against clinically important HIV mutant strains” (J Med Chem, 2004).

Experiment [1] deals with Human immunodeficiency virus 1. The experiment is described as follows: Inhibitory activity against wild type HIV-1 LAI cell line. It counts as functional, organism-based. The conditions noted are these: Human immunodeficiency virus 1, LAI. In short, it runs like this:
(§1)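 MT4 human T-lymphoblastoid cells were grown in RPMI 1640 with 10% fetal calf serum and antibiotics at 37 °C and 5% CO2. A compound concentration series was combined with HIV-1 LAI at 200 CCID50/well and 30 000 cells/well. Mock-infected cultures with the same concentrations were run in parallel to measure cytotoxicity. After 5 days, cell viability was read by MTT colorimetry. EC50 is the concentration giving 50% infection versus the drug-free control.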

Experiment [2] relates to Human immunodeficiency virus 1. Nature of the experiment: Inhibitory activity against HIV-1 mutant strain 103N. The format is functional, organism-based. In short, it runs like this: (§2)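 Mutant HIV-1 made by recombining mutant PR-RT sequence into a PR-RT-deleted HXB2 proviral clone. Serial compound concentrations plated, then virus (200 CCID50/well) and MT4 cells (30 000 cells/well; RPMI 1640, 10% FCS) added; 5 days at 37 °C, 5% CO2; viability read by MTT. EC50 = concentration giving 50% infection versus drug-free control; mock-infected cultures run in parallel for toxicity.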

For experiment [3], the system named is Human immunodeficiency virus 1. The experiment is described as follows: Inhibitory activity against HIV-1 mutant strain 181C. It counts as functional, organism-based. In short, it runs like this: as §2
Experiment [4] concerns Human immunodeficiency virus 1. Nature of the experiment: Inhibitory activity against HIV-1 mutant strain 188L. It counts as functional, organism-based. The method in brief:
as §2

The subject of experiment [5] is Human immunodeficiency virus 1. The experiment is described as follows: Selectivity index of cytotoxic activity (CC50) to inhibitory activity (IC50) relative to LAI cell line. It counts as functional. The method in brief:
as §1

The structures appear in SMILES notation.

`CCc1c(C)nc(O)c(N(C)C)c1C(=O)c1cccc(N)c1`: the IC50 in experiment [1] worked out at 10 nM; in experiment [2] it was 500 nM; in experiment [3] it was 10000 nM; in experiment [4], 10000 nM. Further, the Selectivity index in experiment [5] is 2510.

For `CCc1c(C)nc(O)c(N(C)C)c1C(=O)c1cccc(C(C)=O)c1`, the IC50 in experiment [1] came out at 10 nM; in experiment [2] it was 120 nM; in experiment [3], 1000 nM; in experiment [4], 10000 nM. Also, the Selectivity index in experiment [5] worked out at 3160.

On to `CCc1c(C)nc(O)c(N(C)C)c1C(=O)c1cccc(C(C)C#N)c1` (stereo not given), for which the half-inhibitory concentration (IC50) in experiment [1] came out at 3 nM; in experiment [2], 8 nM; in experiment [3], 120 nM; in experiment [4], 250 nM. Further, in experiment [5], the Selectivity index is 31600.

For `CCc1c(C)nc(O)c(N(C)C)c1Cc1ccccc1Br`, the 50% inhibitory concentration (IC50) in experiment [1] amounted to 6 nM; in experiment [2], 250 nM; in experiment [3], 130 nM; in experiment [4], 1990 nM. In experiment [5], this compound returned a Selectivity index of 15900.

Consider `CCc1c(C)nc(O)c(N(C)C)c1C(=O)c1cccc(/C=C\C#N)c1`, for which the half-maximal inhibitory concentration (IC50) in experiment [1] came to 4 nM; in experiment [2], 3 nM; in experiment [3], 10 nM; in experiment [4], 40 nM. Also, the Selectivity index in experiment [5] is 25100.

Regarding `CCc1c(C)nc(O)c(N(C)C)c1C(=O)c1cccc(CO)c1`, the IC50 in experiment [1] stood at 50 nM; in experiment [2] it was 360 nM; in experiment [3], 3870 nM; in experiment [4], 18600 nM. The Selectivity index in experiment [5] was found to be 2940.

For the compound `CCc1c(C)nc(O)c(N(C)C)c1C(=O)c1cccc(CCC#N)c1`, the IC50 was 3 nM in experiment [1], 10 nM in experiment [2], 250 nM in experiment [3] and 1990 nM in experiment [4]. Besides, in experiment [5], the Selectivity index was found to be 31600.

For `CCc1c(C)nc(O)c(N(C)C)c1Cc1ccccc1Cl`, the half-maximal inhibitory concentration (IC50) in experiment [1] was 6 nM; in experiment [2], 390 nM; in experiment [3], 200 nM; in experiment [4], 790 nM. Moreover, the Selectivity index in experiment [5] was determined as 15900.

On to `CCc1c(C)nc(O)c(N(C)C)c1Cc1ccccc1C`, for which the half-inhibitory concentration (IC50) was 20 nM in experiment [1], 1250 nM in experiment [2], 1000 nM in experiment [3] and 7940 nM in experiment [4]. This compound also came in with a Selectivity index in experiment [5] of 3980.

With `CCc1c(C)nc(O)c(N(C)C)c1Cc1cccc(C)c1C`, the figures for the IC50 in experiment [1], in experiment [2] and in experiment [3] were 100 nM, 2510 nM and 2510 nM, respectively. Also, the Selectivity index in experiment [5] stood at 200.

In the case of `CCc1c(C)nc(O)c(N(C)C)c1C(=O)c1cccc(CC(C)C#N)c1` (stereo not given), the IC50 in experiment [1] is 8 nM; in experiment [2] it was 50 nM; in experiment [3] it was 500 nM; in experiment [4], 1990 nM. This compound also showed a Selectivity index in experiment [5] of 12600.

For `CCc1c(C)nc(O)c(N(C)C)c1Cc1cccc(C)c1`, the half-inhibitory concentration (IC50) in experiment [1] was determined as 2 nM; in experiment [2], 20 nM; in experiment [3] it was 60 nM; in experiment [4], 1000 nM. For the same compound, in experiment [5], the Selectivity index was determined as 39900.

`CCc1c(C)nc(O)c(N(C)C)c1Cc1nccs1`: the results for the concentration for half-maximal inhibition (IC50) in experiment [1], in experiment [2] and in experiment [3] were 60 nM, 1990 nM and 500 nM, respectively. This compound also gave a Selectivity index in experiment [5] of 1580.

With `C/C=C/c1cccc(C(=O)c2c(CC)c(C)nc(O)c2N(C)C)c1`, the IC50 in experiment [1] stood at 5 nM; in experiment [2] it was 150 nM; in experiment [3], 390 nM; in experiment [4] it was 390 nM. This compound had a Selectivity index in experiment [5] of 10000.

On to `CCc1c(C)nc(O)c(N(C)C)c1Cc1cccc(C(F)(F)F)c1`, for which the IC50 in experiment [1] was found to be 10 nM; in experiment [2], 390 nM; in experiment [3], 30 nM; in experiment [4], 5010 nM. This compound also displayed a Selectivity index in experiment [5] of 10000.

In the case of `CCc1c(C)nc(O)c(N(C)C)c1C(=O)c1cccc(/C=C(\C)C#N)c1`, the concentration for half-maximal inhibition (IC50) worked out at 1 nM in experiment [1] and 630 nM in experiment [4]. In experiment [5], this compound had a Selectivity index of 6310.

Take `CCc1c(C)nc(O)c(N(C)C)c1Cc1ccc(N(C)C)cc1`: the 50% inhibitory concentration (IC50) in experiment [1] turned out to be 1250 nM; in experiment [2], 10000 nM; in experiment [3] it was 10000 nM. In experiment [5], this compound registered a Selectivity index of 8.

On to `CCc1c(C)nc(O)c(N(C)C)c1Cc1ccc(C)cc1C`, for which the results for the IC50 in experiment [1], in experiment [2] and in experiment [3] were 10000 nM, 100000 nM and 100000 nM, respectively. In experiment [5], this compound displayed a Selectivity index of 10.

Take `CCc1c(C)nc(O)c(N(C)C)c1Cc1cccc(F)c1`: the IC50 came out at 2 nM in experiment [1], 60 nM in experiment [2], 160 nM in experiment [3] and 1580 nM in experiment [4]. For the same compound, the Selectivity index in experiment [5] was determined as 39800.

As for `CCc1c(C)nc(O)c(N(C)C)c1Cc1ccccc1`, the 50% inhibitory concentration (IC50) in experiment [1] is 4 nM; in experiment [2], 200 nM; in experiment [3], 500 nM; in experiment [4] it was 7940 nM. In experiment [5], this compound came in with a Selectivity index of 25100.

As to `CCc1c(C)nc(O)c(N(C)C)c1C(=O)c1cccc(/C=C/c2cccnc2)c1`, the concentration for half-maximal inhibition (IC50) in experiment [1] was determined as 3 nM; in experiment [2] it was 20 nM; in experiment [3], 60 nM; in experiment [4] it was 150 nM. Further, the Selectivity index in experiment [5] stood at 3160.

Consider `CCc1c(C)nc(O)c(N(C)C)c1Cc1cn(C)c2ccccc12`, for which the IC50 in experiment [1] is 30 nM; in experiment [2], 390 nM; in experiment [3], 310 nM; in experiment [4], 250 nM. For the same compound, in experiment [5], the Selectivity index came to 2510.

On to `CCc1c(C)nc(O)c(N(C)C)c1Cc1nccn1C`, for which the IC50 in experiment [1] and in experiment [4] was 100000 nM throughout. Moreover, the Selectivity index in experiment [5] turned out to be 1.

With `CCc1c(C)nc(O)c(N(C)C)c1C(=O)c1cccc(/C=C/c2cnccn2)c1`, the half-inhibitory concentration (IC50) worked out at 20 nM in experiment [1], 50 nM in experiment [2], 70 nM in experiment [3] and 200 nM in experiment [4]. Also, in experiment [5], the Selectivity index was 3960.

In the case of `CCOC(=O)/C=C/C=C/c1cccc(C(=O)c2c(CC)c(C)nc(O)c2N(C)C)c1`, the IC50 in experiment [1] is 5 nM; in experiment [2], 40 nM; in experiment [3], 200 nM; in experiment [4] it was 630 nM. Also, in experiment [5], the Selectivity index is 398.

On to `CCc1c(C)nc(O)c(N(C)C)c1Cc1ccc(C)cc1`, for which the 50% inhibitory concentration (IC50) in experiment [1] stood at 310 nM; in experiment [2], 12600 nM; in experiment [3], 10000 nM. The compound further displayed a Selectivity index in experiment [5] of 316.

As for `CCc1c(C)nc(O)c(N(C)C)c1C(=O)c1cccc(C)c1`, the IC50 in experiment [1] turned out to be 2 nM; in experiment [4] it was 1990 nM. In addition, the Selectivity index in experiment [5] was 39800.

For the compound `CCc1c(C)nc(O)c(N(C)C)c1Cc1ccc(C(F)(F)F)cc1`, the results for the IC50 in experiment [1], in experiment [2] and in experiment [3] were 1580 nM, 10000 nM and 10000 nM, respectively. In experiment [5], the Selectivity index amounted to 6.

Turning to `CCc1c(C)nc(O)c(N(C)C)c1Cc1ccc(-c2ccccc2)cc1`, the results for the 50% inhibitory concentration (IC50) in experiment [1], in experiment [2] and in experiment [3] were 3980 nM, 10000 nM and 10000 nM, respectively. For the same compound, in experiment [5], the Selectivity index stood at 3.

Turning to `CCc1c(C)nc(O)c(N(C)C)c1Cc1ccc(C)c(C)c1`, the IC50 stood at 40 nM in experiment [1], 1000 nM in experiment [2] and 400 nM in experiment [3]. The Selectivity index in experiment [5] amounted to 2510.

As for `CCc1c(C)nc(O)c(N(C)C)c1Cc1c(C)cc(C)cc1C`, the IC50 in experiment [1], in experiment [2] and in experiment [3] was 10000 nM throughout. For the same compound, in experiment [5], the Selectivity index was 1.
